# Compounds with a hit are over-represented: about 1.6% of the library has one in this group of screens.
# HNF4A DNA FP – change in binding of human HNF4A to DNA, primary screen, biochemical, fluorescence polarization, FITC-DNA; 1 h; activity change, % at 10 µM; hit rate 0.3% among 360,000; AID 1224865, 2016; in the data active = activity change above about 30%, passing the limit was not always enough
# PKA-R1A act – activators of PKA-R1A holoenzyme, primary screen, biochemical, fluorescence polarization, Cy5-IP20, bovine R1A, mouse PKAc; cAMP-dependent protein kinase type I-alpha regulatory subunit (Bos taurus) + …; PKA-R1A dissociation; scaled: DMSO 0%, 113 µM cGMP 100%; activation, % at 11.4 µM; hit rate 0.083% among 340,000; AID 504707, 2011;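 active = percent activation above the mean of all tested compounds plus 3 SD, cut at about 19% in these data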;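 note: higher means more PKAc released from R1A so a rise in polarization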
# TPT1 inh – Candida albicans TPT1 enzyme inhibitors, primary screen, biochemical, fluorescence polarization; tRNA 2'-phosphotransferase TPT1 (Candida albicans SC5314); inhibition, % at 5 µM; hit rate 0.81% among 300,000; recombinant caTPT1, FP RNA substrate dephosphorylation;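 active = inhibition above the mean of all tested compounds plus 3 SD, set per screening campaign, cut at about 24% in these data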;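 note: plate controls were DMSO alone for no effect and ferristatin control at 100 nM for full effect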
# Rpn11 block – Rpn11 (PSMD14) deubiquitinase inhibitors, primary screen, biochemical, fluorescence polarization, uHTS. 26S proteasome non-ATPase regulatory subunit 14 (Homo sapiens), O00487. calls only at 20 µM. human 26S proteasome, Ub4-pepOG fluorescence polarization; 20S core pre-blocked with epoxomicin. hit rate 0.59% among 360,000;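 active = inhibition at 20 µM, scaled to each plate's controls, above about 33%, limit read from the data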
# PKA-R2B act – activators of PKA-R2B holoenzyme, primary screen, biochemical, fluorescence polarization, Cy5-IP20, human; PKA-R2B holoenzyme dissociation; R2B truncated from residue 108, S112A mutant; 0% DMSO only, 100% 113 µM cGMP; activation, % at 11.4 µM; hit rate 0.079% among 340,000; AID 504700, 2011;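 active = activation above a cutoff set at the mean over all compounds plus 3 SD, cut at about 18% in these data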;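 note: higher means more holoenzyme dissociation and a rise in polarization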
# Target sequence (P31323 whole entry, looked up, other chains not shown, the tested form may be a part): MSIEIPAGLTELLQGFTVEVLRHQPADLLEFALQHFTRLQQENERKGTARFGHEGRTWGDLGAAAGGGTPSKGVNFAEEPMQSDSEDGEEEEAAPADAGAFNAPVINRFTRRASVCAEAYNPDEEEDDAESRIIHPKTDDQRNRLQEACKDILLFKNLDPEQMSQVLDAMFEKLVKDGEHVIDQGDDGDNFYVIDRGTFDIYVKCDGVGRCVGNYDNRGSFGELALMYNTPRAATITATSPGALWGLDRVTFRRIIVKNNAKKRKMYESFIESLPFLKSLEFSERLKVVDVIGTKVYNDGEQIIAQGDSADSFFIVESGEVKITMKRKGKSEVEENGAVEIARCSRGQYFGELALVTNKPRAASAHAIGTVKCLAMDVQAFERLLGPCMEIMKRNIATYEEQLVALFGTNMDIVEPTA
# CSN inh – inhibitors of CSN-mediated cullin deneddylation, primary screen, biochemical, fluorescence polarization, uHTS; COP9 signalosome complex subunit 5 (Homo sapiens), Q92905; Purified CSN, SCF-Nedd8-OG deneddylation; inhibition, % at 12.5 µM; hit rate 0.38% among 360,000;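 active = pattern-corrected inhibition above about 35%, with an unprinted fluorescence ratio check between 0.5 and 1.5, limit read from the data, passing the limit was not always enough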;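 note: 0% = enzyme with substrate and 100% = substrate without enzyme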
#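 Assay system: purified human Csn5 enzyme expressed in HEK293T cells; measure: % inhibition; also added: SCFSkp2-Nedd8OG substrate at 10 nM final; technique: fluorescence polarization; times: reaction 90 min, room temperature; medium: Tris buffer pH 7.5, NaCl, DTT, Tween-20, trehalose, ovalbumin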
# caTPT1 confirm – Candida albicans TPT1 inhibitors, confirmation, biochemical, fluorescence polarization, triplicate; shares compounds with TPT1 inh; inhibition, % at 5 µM; recombinant caTPT1, RNase T1 coupled; hit rate 74% among 2,400;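 active = inhibition above the primary screen limit, the mean inhibition of all tested compounds plus 3 SD, cut at about 25% in these data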
# RNase T1 inh – RNase T1 inhibitors, counter-screen for TPT1 inhibitor project, biochemical, fluorescence polarization; RNase T1 cleavage, 1536-well; inhibition, % at 5 µM; hit rate 83% among 2,400; shares compounds with TPT1 inh;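 active = inhibition above the solvent-only control well mean plus 3 SD, limit set per screening run, cut at about 23% in these data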;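 note: plate controls were DMSO wells with enzyme for no effect and wells without RNase T1 for full effect; inhibitors block cleavage so intact labeled substrate keeps polarization high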
# Target sequence (P00651 whole entry, looked up): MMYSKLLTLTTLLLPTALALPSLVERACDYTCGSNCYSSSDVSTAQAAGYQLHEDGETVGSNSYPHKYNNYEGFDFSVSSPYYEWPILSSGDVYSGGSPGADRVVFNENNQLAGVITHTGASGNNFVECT
# * = called active by the depositor; i = inactive; . = no result given; + = active, no number; ! = a repeat was not active.
SMILES,HNF4A DNA FP,PKA-R1A act,TPT1 inh,Rpn11 block,PKA-R2B act,CSN inh,caTPT1 confirm,RNase T1 inh
CC1(C)CC(=O)C=C(NNC(=O)c2ccccc2O)C1,9,4,39*,i,-2,8,46*,57*
COc1ccc(C2C(C#N)=C(N)N(c3sc4c(c3C#N)CCCC4)C3=C2C(=O)CC(C)(C)C3)cc1OC (stereo unspecified),2,3,28*,i,-3,21,14,17
COc1ccc(C2CC(c3ccccc3)=NN2c2ccc(/C=N/NC(=O)c3ccncc3)cc2)cc1 (stereo unspecified),2,-1,66*,i,-6,2,52*,68*
Fc1ccc2nc(-c3ccccc3)ccc2c1,0,.,.,i,.,-5,.,.
CCCn1c(NC(=O)CCS(=O)(=O)c2ccc(C)cc2)nc2ccccc21,18,-6,46*,i,-8,4,58*,68*
CC(=Nc1ccccc1O)c1sc2ccccc2c1O,38*,5,104*,.,0,8,125*,126*
CCN1CCc2c(sc(NC(=S)NC(=O)c3ccc(Cl)cc3)c2C(N)=O)C1,76,5,27*,.,-4,28,30*,36*
CCOc1ccc(S(=O)(=O)N(C)CC(=O)NCc2ccc3c(c2)OCO3)cc1,-1,-2,0,i,3,-1,.,.
O=S(=O)(Nc1nc2ccccc2nc1Nc1ccc2c(c1)OCCO2)c1cccs1,48*,-4,78*,.,-6,51*,90*,96*
CCCCCC(O)CCCC(=O)O (stereo unspecified),1,-8,.,i,-22,-2,.,.
CCN(CC)c1ccc(/C=N/NC(=O)c2cccc(S(=O)(=O)Nc3ccccc3OC)c2)c(O)c1,18,1,55*,.,-5,7,78*,87*
O=C(O)CN1C(=O)/C(=C\c2cn(CC(=O)N3CCOCC3)c3ccccc23)SC1=S,194,-5,181*,.,-6,154,150*,144*
COc1cccc(SCc2noc(C(=O)NCC3CCCO3)c2C(=O)O)c1 (stereo unspecified),-5,-8,1,i,1,-7,.,.
CCN1CCN(Cc2ccc(NC(=O)c3ccc(C)c(/C=C/c4cnc(Nc5cc(N6CCNCC6)nc(C)n5)cn4)c3)cc2C(F)(F)F)CC1,125,11,78*,.,4,57*!,83*,87*
CC1=NN(c2ccccc2)C(=O)/C1=C\C=C1\N(C)c2ccccc2C1(C)C,70*,-1,61*,.,-3,33,51*,64*
CCOc1ccc(N2C(=O)C3Sc4[nH]c(=O)sc4C(/C=C/c4ccccc4)C3C2=O)cc1 (stereo unspecified),34,11,51*,.,1,16,34*,40*
Cn1cccc1CC(=O)N/N=C/c1cccc2ccccc12,-2,2,33*,i,3,1,20,30*
CCCCCCN1C=CC(=C/C=C(\C#N)C(=O)OCC)C=C1,196,9,176*,.,0,56,193*,173*
CCN(CC)c1ccc(/C=C(\C#N)C(=O)NCc2ccccc2)cc1,41*,-4,89*,i,-14,3,107*,114*
COc1cc(/C=C/C(=O)C2C(=O)C=C(C)OC2=O)cc(OC)c1O (stereo unspecified),-4,0,37*,i,1,0,18,28*
COc1cc(C(=O)OCCCN=C2NS(=O)(=O)c3ccccc32)cc(OC)c1OC,0,-8,-3,i,5,-19,.,.
Nc1c(C(=O)N/N=C/c2cccnc2)cnn1-c1ccccc1,-2,0,1,i,-6,3,.,.
N#C/C(=C\c1ccc(Sc2ccccc2)o1)c1nc2ccccc2[nH]1,11,-3,51*,i,-1,-5,60*,70*
COC(=O)c1ccc(/C=C/C(=O)c2ccc(OC)c(OC)c2)cc1,0,3,-1,i,-4,11,.,.
CCOC(=O)C1(CCCc2ccccc2)CCN(C(=O)C2CCCO2)CC1 (stereo unspecified),5,-5,2,i,-1,0,.,.
SMILES,HNF4A DNA FP,PKA-R1A act,TPT1 inh,Rpn11 block,PKA-R2B act,CSN inh,caTPT1 confirm,RNase T1 inh
O=C(NC1CCCCCC1)c1cc(S(=O)(=O)N2CCOCC2)ccc1F,1,3,-2,i,-8,0,.,.
CC(C)Oc1ccc(C2C(C#N)=C(N)Oc3c2oc(CO)cc3=O)cc1 (stereo unspecified),2,-7,36*,i,-10,1,5,6
COc1ccc(NC(=O)C2CCN(S(=O)(=O)c3ccc4c(c3)NC(=O)C(C)S4)CC2)cc1 (stereo unspecified),-1,-4,1,i,-4,-1,.,.
CS(=O)(=O)C1=NSC2=NC(=O)/C(=C\c3ccc(OS(=O)(=O)c4ccccc4)cc3)C(=N)N21,-7,-3,6,i,-9,3,.,.
N#CC(C#N)=C/C(C#N)=C(/N)N1CCN(c2ccc(Cl)cc2)CC1,1,0,56*,i,-2,4,15,21
Cc1ccc(C2=NOC(=O)/C2=C\c2ccc(C)o2)cc1,1,-3,40*,i,5,11,10,15
N=c1c(S(=O)(=O)c2ccccc2)cc2c(=O)n3ccccc3nc2n1Cc1ccco1,-2,8,26*,i,-2,26,9,17
C[n+]1cc(C(=O)N2CCCCC2)ccc1/C=C/c1c[nH]c2ccccc12,147,-6,132*,.,4,149,109*,109*
CCOC(=O)c1c(N)sc2c1CCN(CCc1ccccc1)C2,23,-11,28*,.,-6,20,16,24*
C/C(=N\Nc1ccc([N+](=O)[O-])cc1)c1ccc(O)cc1,51*,.,94*,.,.,14,91*,100*
Cc1c(NC2=NC3(CCCCC3)Cc3ccccc32)c(=O)n(-c2ccccc2)n1C,-2,-1,4,i,-8,1,.,.

# Screening data deposited in PubChem by several laboratories.
